Results: ChEMBL document CHEMBL4152188, “Design, synthesis and biological evaluation of C(4) substituted monobactams as antibacterial agents against multidrug-resistant Gram-negative bacteria” (Eur J Med Chem, 2018)
Converted amounts (≈) assume the structure as drawn.

Columns and labels:
Assay type in all cases: functional
Klebsiella pneumoniae [1] = test: Antibacterial activity against KPC-2 producing Klebsiella pneumoniae isolate 209735 after 18 hrs in presence of BPL by CLSI broth microdilution method; conditions: isolate 209735, 18 h
In short: (§1)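 CLSI broth microdilution against clinical isolates (ESBL E. coli, KPC-2 MDR K. pneumoniae, IMP-4 MDR P. aeruginosa; five per species). Iron limitation: Mueller-Hinton broth supplemented with 16 mg/liter 2,2'-bipyridyl to complex iron and induce iron uptake systems. Read-out: MIC.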

Pseudomonas aeruginosa [2] = test: Antibacterial activity against IMP-4 producing Pseudomonas aeruginosa isolate 208247 after 18 hrs in presence of BPL by CLSI broth microdilution method; conditions: isolate 208247, 18 h; in short: as §1
Klebsiella pneumoniae [3] = test: Antibacterial activity against KPC-2 producing Klebsiella pneumoniae isolate 212232 after 18 hrs in presence of BPL by CLSI broth microdilution method; conditions: isolate 212232, 18 h; in short: as §1
Pseudomonas aeruginosa [4] = test: Antibacterial activity against IMP-4 producing Pseudomonas aeruginosa isolate 209321 after 18 hrs in presence of BPL by CLSI broth microdilution method; conditions: isolate 209321, 18 h; in short: as §1
Klebsiella pneumoniae [5] = test: Antibacterial activity against KPC-2 producing Klebsiella pneumoniae isolate 212232 after 18 hrs by CLSI broth microdilution method; conditions: isolate 212232, 18 h
Escherichia coli [6] = test: Antibacterial activity against extended-spectrum beta-lactamase producing Escherichia coli isolate 212648 after 18 hrs in presence of BPL by CLSI broth microdilution method; conditions: isolate 212648, 18 h; in short: as §1
Escherichia coli [7] = test: Antibacterial activity against extended-spectrum beta-lactamase producing Escherichia coli isolate 208687 after 18 hrs by CLSI broth microdilution method; conditions: isolate 208687, 18 h
Pseudomonas aeruginosa [8] = test: Antibacterial activity against IMP-4 producing Pseudomonas aeruginosa isolate 208247 after 18 hrs by CLSI broth microdilution method; conditions: isolate 208247, 18 h
Klebsiella pneumoniae [9] = test: Antibacterial activity against KPC-2 producing Klebsiella pneumoniae isolate 212423 after 18 hrs by CLSI broth microdilution method; conditions: isolate 212423, 18 h
Escherichia coli [10] = test: Antibacterial activity against extended-spectrum beta-lactamase producing Escherichia coli isolate 209285 after 18 hrs in presence of BPL by CLSI broth microdilution method; conditions: isolate 209285, 18 h; in short: as §1
Pseudomonas aeruginosa [11] = test: Antibacterial activity against IMP-4 producing Pseudomonas aeruginosa isolate 212886 after 18 hrs by CLSI broth microdilution method; conditions: isolate 212886, 18 h
Klebsiella pneumoniae [12] = test: Antibacterial activity against KPC-2 producing Klebsiella pneumoniae isolate 212423 after 18 hrs in presence of BPL by CLSI broth microdilution method; conditions: isolate 212423, 18 h; in short: as §1
Escherichia coli [13] = test: Antibacterial activity against extended-spectrum beta-lactamase producing Escherichia coli isolate 209285 after 18 hrs by CLSI broth microdilution method; conditions: isolate 209285, 18 h
Pseudomonas aeruginosa [14] = test: Antibacterial activity against IMP-4 producing Pseudomonas aeruginosa isolate 207272 after 18 hrs in presence of BPL by CLSI broth microdilution method; conditions: isolate 207272, 18 h; in short: as §1
Pseudomonas aeruginosa [15] = test: Selectivity index, ratio of MIC for against IMP-4 producing Pseudomonas aeruginosa isolate 209321 to MIC for against IMP-4 producing Pseudomonas aeruginosa isolate 209321 in presence of BPL
Klebsiella pneumoniae [16] = test: Antibacterial activity against KPC-2 producing Klebsiella pneumoniae isolate 212229 after 18 hrs by CLSI broth microdilution method; conditions: isolate 212229, 18 h
Pseudomonas aeruginosa [17] = test: Selectivity index, ratio of MIC for against IMP-4 producing Pseudomonas aeruginosa isolate 209471 to MIC for against IMP-4 producing Pseudomonas aeruginosa isolate 209471 in presence of BPL
Escherichia coli [18] = test: Antibacterial activity against Escherichia coli isolate 210737 after 18 hrs by CLSI broth microdilution method; conditions: isolate 210737, 18 h
Pseudomonas aeruginosa [19] = test: Selectivity index, ratio of MIC for against IMP-4 producing Pseudomonas aeruginosa isolate 207272 to MIC for against IMP-4 producing Pseudomonas aeruginosa isolate 207272 in presence of BPL
Escherichia coli [20] = test: Selectivity index, ratio of MIC for against extended-spectrum beta-lactamase producing Escherichia coli isolate 208687 to MIC for extended-spectrum beta-lactamase producing Escherichia coli isolate 208687 in presence of BPL
Klebsiella pneumoniae [21] = test: Antibacterial activity against KPC-2 producing Klebsiella pneumoniae isolate 209632 after 18 hrs in presence of BPL by CLSI broth microdilution method; conditions: isolate 209632, 18 h; in short: as §1
Pseudomonas aeruginosa [22] = test: Antibacterial activity against IMP-4 producing Pseudomonas aeruginosa isolate 212886 after 18 hrs in presence of BPL by CLSI broth microdilution method; conditions: isolate 212886, 18 h; in short: as §1
Escherichia coli [23] = test: Antibacterial activity against extended-spectrum beta-lactamase producing Escherichia coli isolate 212648 after 18 hrs by CLSI broth microdilution method; conditions: isolate 212648, 18 h
Klebsiella pneumoniae [24] = test: Selectivity index, ratio of MIC for against KPC-2 producing Klebsiella pneumoniae isolate 209632 to MIC for against KPC-2 producing Klebsiella pneumoniae isolate 209632 in presence of BPL
Klebsiella pneumoniae [25] = test: Selectivity index, ratio of MIC for against KPC-2 producing Klebsiella pneumoniae isolate 209735 to MIC for against KPC-2 producing Klebsiella pneumoniae isolate 209735 in presence of BPL
Pseudomonas aeruginosa [26] = test: Antibacterial activity against IMP-4 producing Pseudomonas aeruginosa isolate 209471 after 18 hrs in presence of BPL by CLSI broth microdilution method; conditions: isolate 209471, 18 h; in short: as §1
Klebsiella pneumoniae [27] = test: Selectivity index, ratio of MIC for against KPC-2 producing Klebsiella pneumoniae isolate 212229 to MIC for against KPC-2 producing Klebsiella pneumoniae isolate 212229 in presence of BPL
Klebsiella pneumoniae [28] = test: Antibacterial activity against KPC-2 producing Klebsiella pneumoniae isolate 209632 after 18 hrs by CLSI broth microdilution method; conditions: isolate 209632, 18 h
Pseudomonas aeruginosa [29] = test: Antibacterial activity against IMP-4 producing Pseudomonas aeruginosa isolate 209471 after 18 hrs by CLSI broth microdilution method; conditions: isolate 209471, 18 h
Klebsiella pneumoniae [30] = test: Antibacterial activity against KPC-2 producing Klebsiella pneumoniae isolate 209735 after 18 hrs by CLSI broth microdilution method; conditions: isolate 209735, 18 h
Pseudomonas aeruginosa [31] = test: Antibacterial activity against IMP-4 producing Pseudomonas aeruginosa isolate 209321 after 18 hrs by CLSI broth microdilution method; conditions: isolate 209321, 18 h
Escherichia coli [32] = test: Antibacterial activity against extended-spectrum beta-lactamase producing Escherichia coli isolate 106342 after 18 hrs in presence of BPL by CLSI broth microdilution method; conditions: isolate 106342, 18 h; in short: as §1
Klebsiella pneumoniae [33] = test: Selectivity index, ratio of MIC for against KPC-2 producing Klebsiella pneumoniae isolate 212232 to MIC for against KPC-2 producing Klebsiella pneumoniae isolate 212232 in presence of BPL
Escherichia coli [34] = test: Selectivity index, ratio of MIC for against extended-spectrum beta-lactamase producing Escherichia coli isolate 106342 to MIC for extended-spectrum beta-lactamase producing Escherichia coli isolate 106342 in presence of BPL
Escherichia coli [35] = test: Antibacterial activity against extended-spectrum beta-lactamase producing Escherichia coli isolate 208687 after 18 hrs in presence of BPL by CLSI broth microdilution method; conditions: isolate 208687, 18 h; in short: as §1
Pseudomonas aeruginosa [36] = test: Antibacterial activity against IMP-4 producing Pseudomonas aeruginosa isolate 207272 after 18 hrs by CLSI broth microdilution method; conditions: isolate 207272, 18 h
Escherichia coli [37] = test: Selectivity index, ratio of MIC for against extended-spectrum beta-lactamase producing Escherichia coli isolate 209285 to MIC for extended-spectrum beta-lactamase producing Escherichia coli isolate 209285 in presence of BPL
Pseudomonas aeruginosa [38] = test: Selectivity index, ratio of MIC for against IMP-4 producing Pseudomonas aeruginosa isolate 208247 to MIC for against IMP-4 producing Pseudomonas aeruginosa isolate 208247 in presence of BPL
Pseudomonas aeruginosa [39] = test: Selectivity index, ratio of MIC for against IMP-4 producing Pseudomonas aeruginosa isolate 212886 to MIC for against IMP-4 producing Pseudomonas aeruginosa isolate 212886 in presence of BPL
Klebsiella pneumoniae [40] = test: Selectivity index, ratio of MIC for against KPC-2 producing Klebsiella pneumoniae isolate 212423 to MIC for against KPC-2 producing Klebsiella pneumoniae isolate 212423 in presence of BPL
Escherichia coli [41] = test: Selectivity index, ratio of MIC for against extended-spectrum beta-lactamase producing Escherichia coli isolate 212648 to MIC for extended-spectrum beta-lactamase producing Escherichia coli isolate 212648 in presence of BPL
Klebsiella pneumoniae [42] = test: Antibacterial activity against KPC-2 producing Klebsiella pneumoniae isolate 212229 after 18 hrs in presence of BPL by CLSI broth microdilution method; conditions: isolate 212229, 18 h; in short: as §1
Escherichia coli [43] = test: Antibacterial activity against extended-spectrum beta-lactamase producing Escherichia coli isolate 106342 after 18 hrs by CLSI broth microdilution method; conditions: isolate 106342, 18 h
Escherichia coli [44] = test: Selectivity index, ratio of MIC for against Escherichia coli isolate 210737 to MIC for Escherichia coli isolate 210737 in presence of BPL
Escherichia coli [45] = test: Antibacterial activity against Escherichia coli isolate 210737 after 18 hrs in presence of BPL by CLSI broth microdilution method; conditions: isolate 210737, 18 h; in short: as §1

SMILES: CC(=O)OC[C@@H]1[C@H](NC(=O)/C(=N\OC(c2cc(=O)c(O)cn2O)C(C)C)c2csc(N)n2)C(=O)N1S(=O)(=O)O (stereo not given in full)
- MIC (Klebsiella pneumoniae [1]): 1 µg/mL
- MIC (Pseudomonas aeruginosa [2]): 64 µg/mL
- MIC (Klebsiella pneumoniae [3]): 0.5 µg/mL
- MIC (Pseudomonas aeruginosa [4]): 64 µg/mL
- MIC (Klebsiella pneumoniae [5]): 8 µg/mL (≈ 13.6 µM)
- MIC (Escherichia coli [6]): 0.5 µg/mL
- MIC (Escherichia coli [7]): 1 µg/mL (≈ 1.7 µM)
- MIC (Pseudomonas aeruginosa [8]): 64 µg/mL (≈ 109 µM)
- MIC (Klebsiella pneumoniae [9]): 2 µg/mL (≈ 3.4 µM)
- MIC (Escherichia coli [10]): 0.5 µg/mL
- MIC (Pseudomonas aeruginosa [11]): > 64 µg/mL
- MIC (Klebsiella pneumoniae [12]): 1 µg/mL
- MIC (Escherichia coli [13]): 1 µg/mL (≈ 1.7 µM)
- MIC (Pseudomonas aeruginosa [14]): 64 µg/mL
- Selectivity Index (Pseudomonas aeruginosa [15]): 1
- MIC (Klebsiella pneumoniae [16]): 2 µg/mL (≈ 3.4 µM)
- Selectivity Index (Pseudomonas aeruginosa [17]): 2
- MIC (Escherichia coli [18]): 0.5 µg/mL (≈ 0.85 µM)
- Selectivity Index (Pseudomonas aeruginosa [19]): >1
- Selectivity Index (Escherichia coli [20]): 4
- MIC (Klebsiella pneumoniae [21]): 1 µg/mL
- MIC (Pseudomonas aeruginosa [22]): 16 µg/mL
- MIC (Escherichia coli [23]): 1 µg/mL (≈ 1.7 µM)
- Selectivity Index (Klebsiella pneumoniae [24]): 2
- Selectivity Index (Klebsiella pneumoniae [25]): 2
- MIC (Pseudomonas aeruginosa [26]): 32 µg/mL
- Selectivity Index (Klebsiella pneumoniae [27]): 2
- MIC (Klebsiella pneumoniae [28]): 2 µg/mL (≈ 3.4 µM)
- MIC (Pseudomonas aeruginosa [29]): 64 µg/mL (≈ 109 µM)
- MIC (Klebsiella pneumoniae [30]): 2 µg/mL (≈ 3.4 µM)
- MIC (Pseudomonas aeruginosa [31]): 64 µg/mL (≈ 109 µM)
- MIC (Escherichia coli [32]): 1 µg/mL
- Selectivity Index (Klebsiella pneumoniae [33]): 16
- Selectivity Index (Escherichia coli [34]): 1
- MIC (Escherichia coli [35]): 0.25 µg/mL
- MIC (Pseudomonas aeruginosa [36]): > 64 µg/mL
- Selectivity Index (Escherichia coli [37]): 2
- Selectivity Index (Pseudomonas aeruginosa [38]): 1
- Selectivity Index (Pseudomonas aeruginosa [39]): >4
- Selectivity Index (Klebsiella pneumoniae [40]): 2
- Selectivity Index (Escherichia coli [41]): 2
- MIC (Klebsiella pneumoniae [42]): 1 µg/mL
- MIC (Escherichia coli [43]): 1 µg/mL (≈ 1.7 µM)
- Selectivity Index (Escherichia coli [44]): 1
- MIC (Escherichia coli [45]): 0.5 µg/mL
